Measured values taken from ChEMBL document CHEMBL4680238, “Novel octapeptide-DTX prodrugs targeting MMP-7 as effective agents for the treatment of colorectal cancer with lower systemic toxicity” (Eur J Med Chem, 2020).
Residues, ends and D or L forms follow the SMILES beside them. *: point of attachment. X2 = CC(=O)O[C@@]12CO[C@@H]1C[C@H](O)[C@@]1(C)C(=O)[C@H](O)C3=C(C)[C@@H](OC(=O)[C@H](OC(=O)OCc4ccc(N*)cc4)[C@@H](NC(=O)OC(C)(C)C(F)(F)F)c4ccccc4)C[C@@](O)([C@@H](OC(=O)c4cccc(F)c4)[C@H]21)C3(C)C; X1 = CC(=O)O[C@@]12CO[C@@H]1C[C@H](O)[C@@]1(C)C(=O)[C@H](O)C3=C(C)[C@@H](OC(=O)[C@H](OC(=O)OCc4ccc(N*)cc4)[C@@H](NC(=O)OC(C)(C)C)c4ccccc4)C[C@@](O)([C@@H](OC(=O)c4ccccc4)[C@H]21)C3(C)C; Fmoc = O=C(OCC1c2ccccc2-c2ccccc21)*

What was measured:
[1] = Half life of compound in PBS buffer at pH 7.4 at 50 ug/ml up to 72 hrs by RP-HPLC analysis; format: physicochemical; conditions: dose 50 µg/ml
HEK293 = experiment: Cytotoxicity against HEK293 cells assessed as reduction in cell viability after 48 hrs by MTT assay; format: cell-based; conditions: Homo sapiens, HEK293, 48 h
Outline: (§1)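 Cells seeded at 5000/well and precultured 1 day. HCT116 grown in McCoy's 5A + 10% FBS; SW620 and HEK293 in DMEM + 10% FBS; CCD18Co in DMEM + 15% FBS. Compounds from 0.1 M DMSO stocks were tested at 10^-10 to 10^-4 mol/L in sixplicate: HCT116 and HEK293 for 48 h, SW620 and CCD18Co for 72 h, at 37 °C, 5% CO2. MTT (5 mg/mL) added for 4 h, then A570 read; IC50 estimated.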

CCD-18Co = experiment: Cytotoxicity against human CCD-18Co cells assessed as reduction in cell viability after 72 hrs by MTT assay; format: cell-based; outline: as §1
SW-620 = experiment: Cytotoxicity against human SW-620 cells assessed as reduction in cell viability after 72 hrs by MTT assay; format: functional, cell-based; conditions: SW-620, 72 h; outline: as §1
[2] = Half life in Sprague-Dawley rat plasma t 50 ug/ml up to 72 hrs by RP-HPLC analysis; format: ADME, cell-free; conditions: dose 50 µg/ml
HCT-116 [3] = experiment: Cytotoxicity against human HCT-116 cells assessed as reduction in cell viability after 48 hrs by MTT assay; format: functional, cell-based; conditions: HCT-116, 48 h; outline: as §1
HCT-116 [4] = experiment: Antitumour activity against human HCT-116 cells xenografted in BALB/c nude mouse assessed as tumour growth inhibition at 5 mg/kg, ip administered once for every 7 days for 14 days relative to control; format: functional; conditions: HCT-116, ip, 336 h, time 14 day, read-out: TGI
Outline: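 Male BALB/c nude mice received s.c. HCT116 cells (2 × 10^6 in 0.2 mL PBS). Once tumours reached 100-200 mm3, mice were randomized into groups of six. Dosing was ip, 0.1 mL/10 g, once every 7 days, in DMSO 0.5%/castor oil 5%/ethanol 5%/saline 89.5%; vehicle controls got solvent. Caliper volume V = L×W²×0.52 read every 2-3 days. Tumours excised and weighed on day 14.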

Row | SMILES | half-life at 50 ug/ml [1] [h] | IC50 (HEK293) [µM] | IC50 (CCD-18Co) [µM] | IC50 (SW-620) [µM] | half-life at 50 ug/ml [2] [h] | IC50 (HCT-116 [3]) [µM] | inhibition in vivo at 5 mg/kg (HCT-116 [4]) [%]
1 | CC[C@H](C)[C@H](NC(=O)CNC(=O)[C@H](CCSC)NC(=O)[C@@H]1CCCN1C(=O)CNC(C)=O)C(=O)N[C@@H](C)C(=O)NCC(=O)N[C@@H](CCC(N)=O)C(=O)N[C@@H](CC(C)C)C(=O)Nc1ccc(COC(=O)O[C@@H](C(=O)O[C@H]2C[C@@]3(O)[C@@H](OC(=O)c4ccccc4)[C@@H]4[C@]5(OC(C)=O)CO[C@@H]5C[C@H](O)[C@@]4(C)C(=O)[C@H](O)C(=C2C)C3(C)C)[C@@H](NC(=O)OC(C)(C)C)c2ccccc2)cc1 (Ac-GPMGIAGQL-X1) | > 72 | 11 | > 200 | 1.14 | 23.9 | 0.0072 | 
2 | CC[C@H](C)[C@H](NC(=O)CNC(=O)[C@H](CCSC)NC(=O)[C@@H]1CCCN1C(=O)CNC(C)=O)C(=O)N[C@@H](C)C(=O)NCC(=O)N[C@@H](CCC(N)=O)C(=O)N[C@@H](CC(C)C)C(=O)Nc1ccc(COC(=O)O[C@@H](C(=O)O[C@H]2C[C@@]3(O)[C@@H](OC(=O)c4cccc(F)c4)[C@@H]4[C@]5(OC(C)=O)CO[C@@H]5C[C@H](O)[C@@]4(C)C(=O)[C@H](O)C(=C2C)C3(C)C)[C@@H](NC(=O)OC(C)(C)C(F)(F)F)c2ccccc2)cc1 (Ac-GPMGIAGQL-X2) | > 72 | 21.3 | > 200 | > 200 | 24 | 0.0209 | 
3 | CC[C@H](C)[C@H](NC(=O)[C@H](C)NC(=O)[C@H](CCC(N)=O)NC(=O)[C@@H]1CCCN1C(=O)CNC(C)=O)C(=O)N[C@@H](C)C(=O)NCC(=O)N[C@@H](CCC(N)=O)C(=O)N[C@@H](CC(C)C)C(=O)Nc1ccc(COC(=O)O[C@@H](C(=O)O[C@H]2C[C@@]3(O)[C@@H](OC(=O)c4ccccc4)[C@@H]4[C@]5(OC(C)=O)CO[C@@H]5C[C@H](O)[C@@]4(C)C(=O)[C@H](O)C(=C2C)C3(C)C)[C@@H](NC(=O)OC(C)(C)C)c2ccccc2)cc1 (Ac-GPQAIAGQL-X1) | > 72 | 106 | > 200 | > 200 | 12 | 0.0113 | 
4 | CC[C@H](C)[C@H](NC(=O)[C@H](C)NC(=O)[C@H](CCC(N)=O)NC(=O)[C@@H]1CCCN1C(=O)CNC(C)=O)C(=O)N[C@@H](C)C(=O)NCC(=O)N[C@@H](CCC(N)=O)C(=O)N[C@@H](CC(C)C)C(=O)Nc1ccc(COC(=O)O[C@@H](C(=O)O[C@H]2C[C@@]3(O)[C@@H](OC(=O)c4cccc(F)c4)[C@@H]4[C@]5(OC(C)=O)CO[C@@H]5C[C@H](O)[C@@]4(C)C(=O)[C@H](O)C(=C2C)C3(C)C)[C@@H](NC(=O)OC(C)(C)C(F)(F)F)c2ccccc2)cc1 (Ac-GPQAIAGQL-X2) | > 72 | 94.1 | > 200 | 0.65 | 24 | 0.0054 | 
5 | CC(=O)NCC(=O)N1CCC[C@H]1C(=O)N[C@@H](CCC(N)=O)C(=O)NCC(=O)N[C@@H](CC(C)C)C(=O)N[C@@H](C)C(=O)NCC(=O)N[C@@H](CCC(N)=O)C(=O)N[C@@H](CC(C)C)C(=O)Nc1ccc(COC(=O)O[C@@H](C(=O)O[C@H]2C[C@@]3(O)[C@@H](OC(=O)c4ccccc4)[C@@H]4[C@]5(OC(C)=O)CO[C@@H]5C[C@H](O)[C@@]4(C)C(=O)[C@H](O)C(=C2C)C3(C)C)[C@@H](NC(=O)OC(C)(C)C)c2ccccc2)cc1 (Ac-GPQGLAGQL-X1) | 35.1 | 165 | > 200 | 21.9 | 14 | 0.0052 | 
6 | CC(=O)NCC(=O)N1CCC[C@H]1C(=O)N[C@@H](CCC(N)=O)C(=O)NCC(=O)N[C@@H](CC(C)C)C(=O)N[C@@H](C)C(=O)NCC(=O)N[C@@H](CCC(N)=O)C(=O)N[C@@H](CC(C)C)C(=O)Nc1ccc(COC(=O)O[C@@H](C(=O)O[C@H]2C[C@@]3(O)[C@@H](OC(=O)c4cccc(F)c4)[C@@H]4[C@]5(OC(C)=O)CO[C@@H]5C[C@H](O)[C@@]4(C)C(=O)[C@H](O)C(=C2C)C3(C)C)[C@@H](NC(=O)OC(C)(C)C(F)(F)F)c2ccccc2)cc1 (Ac-GPQGLAGQL-X2) | 48.3 | 6.17 | > 200 | > 200 | 24.1 | 0.0257 | 
7 | CC[C@H](C)[C@H](NC(=O)CNC(=O)[C@H](CC(C)C)NC(=O)[C@@H]1CCCN1C(=O)CNC(=O)OCC1c2ccccc2-c2ccccc21)C(=O)N[C@@H](C)C(=O)NCC(=O)N[C@@H](CCC(N)=O)C(=O)N[C@@H](CC(C)C)C(=O)Nc1ccc(COC(=O)O[C@@H](C(=O)O[C@H]2C[C@@]3(O)[C@@H](OC(=O)c4ccccc4)[C@@H]4[C@]5(OC(C)=O)CO[C@@H]5C[C@H](O)[C@@]4(C)C(=O)[C@H](O)C(=C2C)C3(C)C)[C@@H](NC(=O)OC(C)(C)C)c2ccccc2)cc1 (Fmoc-GPLGIAGQL-X1) | > 72 | 15.2 | > 200 | 1.01 | 35.9 | 0.0098 | 
8 | CC[C@H](C)[C@H](NC(=O)CNC(=O)[C@H](CC(C)C)NC(=O)[C@@H]1CCCN1C(=O)CNC(=O)OCC1c2ccccc2-c2ccccc21)C(=O)N[C@@H](C)C(=O)NCC(=O)N[C@@H](CCC(N)=O)C(=O)N[C@@H](CC(C)C)C(=O)Nc1ccc(COC(=O)O[C@@H](C(=O)O[C@H]2C[C@@]3(O)[C@@H](OC(=O)c4cccc(F)c4)[C@@H]4[C@]5(OC(C)=O)CO[C@@H]5C[C@H](O)[C@@]4(C)C(=O)[C@H](O)C(=C2C)C3(C)C)[C@@H](NC(=O)OC(C)(C)C(F)(F)F)c2ccccc2)cc1 (Fmoc-GPLGIAGQL-X2) | > 72 | 38.3 | > 200 | 0.21 | 47.8 | 0.439 | 
9 | O=c1[nH]cc(F)c(=O)[nH]1 [FLUOROURACIL] |  | 79.3 | > 200 | 6.96 |  | 26 | 11.4
